According to ChEMBL document CHEMBL2384957, “Synthesis and antimicrobical evaluation of a novel class of 1,3,4-thiadiazole: derivatives bearing 1,2,4-triazolo[1,5-a]pyrimidine moiety” (2013):
Values after ≈ are worked out from the molar mass of the structure shown.

Experiments:
Assay type in all cases: functional
Staphylococcus aureus = experiment: Antibacterial activity against Staphylococcus aureus ATCC 6538 assessed as growth inhibition after 24 hrs by two-fold serial dilution method; settings: ATCC 6538, 24 h
Summary of the method: (§1)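 MICs were determined by two-fold serial dilution in nutrient broth, following CLSI. The inoculum came from 24 h bacterial cultures on nutrient agar at 37 ± 1 °C and was adjusted in sterile saline to 1×10⁴–10⁵ CFU/mL. Tubes were incubated at 37 ± 1 °C. MIC was read visually after 24 h, with kanamycin as the reference standard.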

Bacillus spizizenii = experiment: Antibacterial activity against Bacillus subtilis ATCC 6633 assessed as growth inhibition after 24 hrs by two-fold serial dilution method; settings: ATCC 6633, 24 h; summary of the method: as §1
Escherichia coli = experiment: Antibacterial activity against Escherichia coli ATCC 35218 assessed as growth inhibition after 24 hrs by two-fold serial dilution method; settings: ATCC 35218, 24 h; summary of the method: as §1
Pseudomonas fluorescens = experiment: Antibacterial activity against Pseudomonas fluorescens ATCC 13525 assessed as growth inhibition after 24 hrs by two-fold serial dilution method; settings: ATCC 13525, 24 h; summary of the method: as §1
[1] = Antifungal activity against Gibberella saubinettii assessed as inhibition of mycelia elongation rate at 50 ppm after 48 hrs relative to control; settings: Fusarium graminearum
Summary of the method: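 Poisoned-agar mycelial growth test: sample dissolved in DMF at 500 mg/L, 1 mL mixed into 9 mL thawed potato glucose agar at 50 °C and poured into plates. A 4 mm mycelium disk was placed on each plate, inverted, incubated 28 °C for 48 h. Mycelial elongation radius (mm) measured against a sample-free medium blank; three replicates.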

Rhizoctonia solani = experiment: Antifungal activity against Rhizoctonia solani assessed as inhibition of mycelia elongation rate at 50 ppm after 48 hrs relative to control
Summary of the method: (§2)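 This was a mycelial growth assay on potato glucose agar. Samples were dissolved in DMF at 500 mg/L (stock), and 1 part solution was mixed with 9 parts thawed medium at 50 °C before plating. Solidified plates were inoculated with a 4 mm mycelium disk, inverted and incubated at 28 °C for 48 h. Medium without sample served as blank. Mycelial elongation radius was measured, in triplicate.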

Cercospora beticola = experiment: Antifungal activity against Cercospora beticola assessed as inhibition of mycelia elongation rate at 50 ppm after 48 hrs relative to control; summary of the method: as §2
[2] = Antifungal activity against Physalospora pyricola assessed as inhibition of mycelia elongation rate at 50 ppm after 48 hrs relative to control; settings: Botryosphaeria berengeriana; summary of the method: as §2
Fusarium oxysporum = experiment: Antifungal activity against Fusarium oxysporum assessed as inhibition of mycelia elongation rate at 50 ppm after 48 hrs relative to control; summary of the method: as §2

Structure (SMILES)	MIC (Staphylococcus aureus)	MIC (Bacillus spizizenii)	MIC (Escherichia coli)	MIC (Pseudomonas fluorescens)	inhibition [1]	inhibition at 50 ppm (Rhizoctonia solani)	inhibition at 50 ppm (Cercospora beticola)	inhibition [2]	inhibition at 50 ppm (Fusarium oxysporum)
NC[C@H]1O[C@H](O[C@H]2[C@H](O)[C@@H](O[C@H]3O[C@H](CO)[C@@H](O)[C@H](N)[C@H]3O)[C@H](N)C[C@@H]2N)[C@H](O)[C@@H](O)[C@@H]1O [KANAMYCIN]	3.13 µg/mL (≈ 6.46 µM)	0.78 µg/mL (≈ 1.61 µM)	1.56 µg/mL (≈ 3.22 µM)	3.13 µg/mL (≈ 6.46 µM)	–	–	–	–	–
C=Cc1ccc(CSc2nnc(CSc3nc4nc(C)cc(C)n4n3)s2)cc1	12.5 µg/mL (≈ 29.3 µM)	50 µg/mL (≈ 117 µM)	12.5 µg/mL (≈ 29.3 µM)	100 µg/mL (≈ 234 µM)	78%	50%	54%	72%	42%
COc1cccc(CSc2nnc(CSc3nc4nc(C)cc(C)n4n3)s2)c1	12.5 µg/mL (≈ 29 µM)	50 µg/mL (≈ 116 µM)	25 µg/mL (≈ 58.1 µM)	> 100 µg/mL	67%	49%	62%	69%	44%
Cc1ccc(CSc2nnc(CSc3nc4nc(C)cc(C)n4n3)s2)c([N+](=O)[O-])c1	25 µg/mL (≈ 54.4 µM)	25 µg/mL (≈ 54.4 µM)	12.5 µg/mL (≈ 27.2 µM)	1.56 µg/mL (≈ 3.39 µM)	66%	80%	64%	78%	54%
Cc1cc(C)n2nc(SCc3nnc(SCc4ccccc4Br)s3)nc2n1	> 100 µg/mL	> 100 µg/mL	12.5 µg/mL (≈ 26.1 µM)	25 µg/mL (≈ 52.1 µM)	44%	63%	45%	75%	40%
Cc1cc(C)n2nc(SCc3nnc(SCc4c(F)cccc4F)s3)nc2n1	> 100 µg/mL	50 µg/mL (≈ 115 µM)	12.5 µg/mL (≈ 28.6 µM)	6.25 µg/mL (≈ 14.3 µM)	33%	83%	60%	73%	36%
Cc1cc(C)n2nc(SCc3nnc(SCc4cccc(F)c4)s3)nc2n1	> 100 µg/mL	> 100 µg/mL	12.5 µg/mL (≈ 29.9 µM)	50 µg/mL (≈ 119 µM)	17%	60%	41%	71%	45%
COC(=O)Nc1nc2ccccc2[nH]1 [CARBENDAZIM]	–	–	–	–	75%	62%	66%	74%	48%
CC(C)(C)C(=O)C(Oc1ccc(Cl)cc1)n1cncn1 (centres undefined) [TRIADIMEFON]	–	–	–	–	81%	40%	35%	55%	37%
Cc1cc(C)n2nc(SCc3nnc(SCc4cc(F)cc(F)c4)s3)nc2n1	> 100 µg/mL	50 µg/mL (≈ 115 µM)	25 µg/mL (≈ 57.3 µM)	12.5 µg/mL (≈ 28.6 µM)	41%	75%	61%	68%	38%
Cc1cc(C)n2nc(SCc3nnc(SCc4ccccc4Cl)s3)nc2n1	> 100 µg/mL	> 100 µg/mL	12.5 µg/mL (≈ 28.7 µM)	100 µg/mL (≈ 230 µM)	45%	61%	43%	77%	40%
Cc1ccc(CSc2nnc(CSc3nc4nc(C)cc(C)n4n3)s2)cc1	> 100 µg/mL	> 100 µg/mL	12.5 µg/mL (≈ 30.2 µM)	50 µg/mL (≈ 121 µM)	32%	57%	38%	74%	65%
Cc1cc(C)n2nc(SCc3nnc(SCc4cccc([N+](=O)[O-])c4)s3)nc2n1	25 µg/mL (≈ 56.1 µM)	25 µg/mL (≈ 56.1 µM)	25 µg/mL (≈ 56.1 µM)	25 µg/mL (≈ 56.1 µM)	64%	64%	70%	63%	28%
Cc1cc(C)n2nc(SCc3nnc(SCc4ccc(C)c([N+](=O)[O-])c4)s3)nc2n1	> 100 µg/mL	12.5 µg/mL (≈ 27.2 µM)	25 µg/mL (≈ 54.4 µM)	12.5 µg/mL (≈ 27.2 µM)	41%	89%	78%	68%	40%
Cc1cc(C)n2nc(SCc3nnc(SCc4ccccc4C)s3)nc2n1	> 100 µg/mL	> 100 µg/mL	12.5 µg/mL (≈ 30.2 µM)	25 µg/mL (≈ 60.3 µM)	48%	55%	36%	73%	50%
OCC1=C[C@H](N[C@H]2C[C@H](CO)[C@@H](O[C@@H]3O[C@H](CO)[C@@H](O)[C@H](O)[C@H]3O)[C@H](O)[C@H]2O)[C@H](O)[C@@H](O)[C@@H]1O [VALIDAMYCIN]	–	–	–	–	37%	75%	42%	47%	35%
Cc1cc(C)n2nc(SCc3nnc(SCc4ccccc4F)s3)nc2n1	> 100 µg/mL	> 100 µg/mL	12.5 µg/mL (≈ 29.9 µM)	25 µg/mL (≈ 59.7 µM)	45%	68%	39%	78%	55%
Cc1cc(C)n2nc(SCc3nnc(SCc4ccc(F)cc4F)s3)nc2n1	25 µg/mL (≈ 57.3 µM)	25 µg/mL (≈ 57.3 µM)	3.13 µg/mL (≈ 7.17 µM)	12.5 µg/mL (≈ 28.6 µM)	64%	79%	64%	86%	56%
Cc1cc(C)n2nc(SCc3nnc(SCc4cccc(Cl)c4)s3)nc2n1	> 100 µg/mL	50 µg/mL (≈ 115 µM)	25 µg/mL (≈ 57.5 µM)	100 µg/mL (≈ 230 µM)	15%	53%	57%	66%	57%
Cc1cc(C)n2nc(SCc3nnc(SCc4ccc(Br)cc4F)s3)nc2n1	> 100 µg/mL	50 µg/mL (≈ 101 µM)	6.25 µg/mL (≈ 12.6 µM)	12.5 µg/mL (≈ 25.1 µM)	35%	75%	62%	82%	38%
Cc1cc(C)n2nc(SCc3nnc(SCc4cccc(Br)c4)s3)nc2n1	> 100 µg/mL	12.5 µg/mL (≈ 26.1 µM)	50 µg/mL (≈ 104 µM)	50 µg/mL (≈ 104 µM)	47%	67%	77%	58%	56%
Cc1cc(C)n2nc(SCc3nnc(SCc4ccc(F)cc4)s3)nc2n1	> 100 µg/mL	50 µg/mL (≈ 119 µM)	12.5 µg/mL (≈ 29.9 µM)	50 µg/mL (≈ 119 µM)	18%	55%	60%	79%	42%
Cc1cccc(CSc2nnc(CSc3nc4nc(C)cc(C)n4n3)s2)c1	> 100 µg/mL	> 100 µg/mL	12.5 µg/mL (≈ 30.2 µM)	50 µg/mL (≈ 121 µM)	45%	54%	43%	72%	55%
Cc1cc(C)n2nc(SCc3nnc(SCc4ccc(Br)cc4)s3)nc2n1	> 100 µg/mL	> 100 µg/mL	12.5 µg/mL (≈ 26.1 µM)	100 µg/mL (≈ 209 µM)	25%	51%	43%	76%	62%
